# High-throughput results (PubChem)
# MPTP block – permeability transition pore inhibition; inhibition, % at 10 µM; isolated mouse mitochondria, Ca2+ swelling absorbance, 30 min; AID 602449; 360,000 tested, 1.4% active;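 active = inhibition of 50% or more, scaled per plate between neutral and stimulator controls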
# CHOP inh – CHOP inhibition in unfolded protein response; CHO-K1 CHOP-promoter luciferase, tunicamycin-induced, 15-18 h; inhibition, % at 10 µM; 220,000 tested, 3.8% active; AID 2732;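 active = compounds that reduced the stress-induced luciferase reporter signal by more than about 70% of percent inhibition, limit read from the data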
# WT yeast gro inh – growth inhibition of WT yeast, mitochondrial fusion screen; mitochondrial fusion phenotypic screen, WT strain; inhibition, % at 10 µM; 190,000 tested, 2.1% active; in the data active = inhibition above about 58%; tested in S. cerevisiae
# TbMetRS inhib – Trypanosoma brucei MetRS inhibition; purified T. brucei MetRS, ATP depletion, Kinase-Glo luminescence; inhibition, % at 11.9 µM; 360,000 tested, 0.4% active; AID 624268;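 active = inhibition above a per-plate cutoff of the control wells' mean inhibition plus 3 SD, cut at about 5.5% in these data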
#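 Test system – parasite MetRS enzyme · Reagent – substrates ATP, L-methionine and bulk Escherichia coli tRNA · Doses – 11.9 µM compound single dose, 0.9% DMSO · Times – 15 min enzyme-compound preincubation, 2 h reaction, 10 min detection, 25 °C · Signal – Kinase-Glo luminescence, ATP depletion format · Controls – DMSO-only wells as low control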
# GRIN3A LBD mod – modulators (binders) of human NR3A ligand-binding domain. NR3A LBD differential scanning fluorimetry, Tm shift; 0% = protein alone, 100% = glycine-bound protein. Tm shift relative to glycine control, % at 25 µM. 340,000 tested, 2.5% active;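 active = melting temperature shift of at least 10% of the positive control shift, at one fixed dose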
# EBV gp42 inh – EBV gp42 inhibition; Q1HVG2; Fluorescence polarization binding assay, mP read-out; inhibition, % (tested at 21.74 µM); 220,000 tested, 0.42% active; AID 1085; in the data active = inhibition above about 50%
# Target sequence (Q1HVG2 whole entry, looked up): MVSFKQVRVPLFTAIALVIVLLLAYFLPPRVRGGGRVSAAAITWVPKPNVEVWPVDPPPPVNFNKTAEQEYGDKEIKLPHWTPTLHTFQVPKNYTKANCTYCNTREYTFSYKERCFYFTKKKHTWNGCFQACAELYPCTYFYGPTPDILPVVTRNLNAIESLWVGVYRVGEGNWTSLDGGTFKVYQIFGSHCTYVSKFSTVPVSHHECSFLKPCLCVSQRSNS
# Rh123 counter – Rhodamine 123 counter-screen of mitochondrial pore hits | isolated mitochondria, membrane potential, Rhodamine 123 fluorescence | AID 624504 | shares compounds with MPTP block | inhibition, % at 10 µM | 5,000 tested, 78% active; in the data active = inhibition above about 22%
# MPTP swell DR – MPTP inhibition, dose response swelling confirmation. shares compounds with MPTP block. isolated mitochondria swelling, absorbance. IC50, µM. 780 tested, 58% active; in the data active = IC50 below about 20 µM
# MPTP cs DR – active in counter-screen for permeability transition pore inhibitors; isolated mitochondria counterscreen, fluorescence read-out; IC50, µM; shares compounds with MPTP block; AID 651564; 780 tested, 49% active; in the data active = IC50 below about 80 µM
# A number is an active result; 0 = inactive; - = no result given. Most compounds without a hit are left out; they make up all but 6.4% or so of the library.
SMILES,MPTP block,CHOP inh,WT yeast gro inh,TbMetRS inhib,GRIN3A LBD mod,EBV gp42 inh,Rh123 counter,others
Cc1cccc(CSC(Nc2ccc(F)cc2)=C(C#N)C#N)c1,97,0,80,0,0,0,93,
O=C(C1CCN(c2ncnc3c2sc2cccc(F)c23)CC1)N1CCOCC1,0,0,0,0,0,0,-,
CCN(CC)S(=O)(=O)c1ccc(NC(=O)Nc2cccc(C(F)(F)F)c2)cc1,84,0,0,0,31,0,74,
COc1ccccc1Nc1nc(C)cc(C)c1C(N)=O,0,0,0,0,0,0,-,
CC1(c2ccccc2)CC(C)(C)N(C(N)=O)c2ccccc21 (stereo not given),0,-,-,0,0,-,-,
O=[N+]([O-])c1ccc(NC(=S)NCC(c2cccnc2)N2CCOCC2)cc1 (stereo not given),0,0,0,0,0,0,-,
Cc1cc(Br)ccc1NC(=O)C(C)c1ccc([N+](=O)[O-])cc1 (stereo not given),54.5,0,0,0,0,0,68.9,
Cc1cccc(-n2nc3c([n+]2[O-])CCc2nonc2-3)c1C,0,0,0,0,0,0,-,
N#C/C(=C(/O)c1ccc(Cl)c([N+](=O)[O-])c1)c1nc2ccccc2[nH]1,78.3,0,-,0,0,0,80.6,
Cc1nc(N2CCC(C)CC2)c2c(C)c(C(=O)Nc3ccc(C(F)(F)F)cc3)sc2n1,88,0,0,0,13,0,38,
O=C(Nc1ccccc1)Nc1ccc(Br)cc1F,53.3,0,0,0,11.6,0,84.5,
O=S(=O)(c1ccc(NC(=S)NC23CC4CC(CC(C4)C2)C3)cc1)N1CCCCC1,90,-,-,0,-,-,61,
Cc1ccc(Cl)cc1N1CCN(C(=O)CSc2nnc3n2C(C)(C)Cc2ccccc2-3)CC1,94,81,0,0,0,0,90,
Cc1nc(C)c(C(=O)NNS(=O)(=O)c2ccc3ccccc3c2)s1,89,0,0,0,0,0,62,
CN(Cc1ccc(OC(F)F)cc1)C(=O)c1cccc(S(=O)(=O)N2CCN(Cc3ccccc3)CC2)c1,58.2,-,-,0,0,-,99.3,
N#CC12CCCCC1CC1CCCCC1(C#N)N2N (stereo not given),0,0,-,0,0,0,-,
CCN(CC)CCNC(C(=O)Nc1ccc([N+](=O)[O-])cc1Br)c1ccccc1 (stereo not given),61,0,0,0,0,0,0,MPTP swell DR=0;MPTP cs DR=0
Cc1ccc(-c2nnnn2-c2ccc(C)cc2)cc1,0,0,0,0,0,0,-,
CCOC(=O)c1ccc(NC(=O)CSCCC(=O)O)cc1,0,0,0,0,0,0,-,
CCOC(=O)c1sc(NC(=O)CSc2nc(-c3ccco3)cc(C(F)(F)F)n2)c(C#N)c1C,84,0,0,0,0,0,0,MPTP swell DR=4;MPTP cs DR=<2.5
CCOc1ccccc1-c1cc(-c2ccc(OC)cc2)nc2c1c(=O)n(C)c(=O)n2C,82.8,-,-,0,0,-,0,MPTP swell DR=0;MPTP cs DR=0
O=C(COC(=O)CCS(=O)(=O)c1ccccc1)Nc1cc(S(=O)(=O)N2CCCCC2)ccc1Cl,0,-,-,0,0,-,-,
COC(=O)c1c(NC(=S)Nc2ccccc2Cl)sc(C)c1C,55.5,89.2,0,0,0,0,70.0,
CN1CC=C2C(C#N)=C(N)C(C#N)(C#N)[C@H](c3cccs3)[C@H]2C1,0,0,0,0,0,0,-,
c1ccc(-c2ccc3ncccc3n2)cc1,0,-,-,0,-,-,-,
SMILES,MPTP block,CHOP inh,WT yeast gro inh,TbMetRS inhib,GRIN3A LBD mod,EBV gp42 inh,Rh123 counter,others
COc1ccc(NC(=S)NC2CCCCC2)c(OC)c1,0,0,0,0,0,0,-,
O=C(CSc1c2c(nc3ccccc13)CCC2)N1CCCC1,0,0,0,0,0,0,-,
CCN(CC)C(=O)CSc1nc(N)c(C#N)c(-c2cccs2)c1C#N,0,0,0,0,0,0,-,
O=C(Cc1ccccc1)Nc1ccccc1C(=O)Nc1ccccc1,0,0,0,0,0,0,-,
O=C(O)CCn1cc(-c2ccc(Cl)cc2)nc1-c1ccc(Cl)nc1,0,-,-,0,0,-,-,
O=C1CCCN2N=C(SCC(=O)Nc3cccc(F)c3)SC2=N1,50.1,-,-,0,0,-,0,MPTP swell DR=0;MPTP cs DR=38.4
